How the values were obtained:
Rattus norvegicus [1] = species: Rattus norvegicus; assay: Binding affinity at [3H]SB-204269 binding site expressed as pKi; format: functional
How it was run: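 Radioligand binding with [3H]SB-204269, reported as pKi. All determinations run in triplicate.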

Rattus norvegicus [2] = assay: Anticonvulsant activity by using rat MEST test at 2 mg/kg p.o. 2 hr post-dose; format: functional; conditions: route oral
How it was run: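 Rat maximal electroshock seizure threshold (MEST) test. Oral dosing at 2 mg/kg, doses as free base; reference anticonvulsant given at 2.5 mg/kg p.o. Seizure threshold read 2 h post-dose as % increase versus vehicle-treated controls. Significance by Litchfield–Wilcoxon analysis.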

[3] = Oral bioavailability; format: ADME, organism-based; conditions: rat, in vivo
How it was run: (§1)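 Rat pharmacokinetics after iv and po administration. Oral bioavailability (Fpo) was measured with oral dosing at 2 mg/kg, and blood clearance (CLb) in mL/min/kg.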

[4] = Oral bioavailability at the dose of 2 mg/kg in rat; format: ADME, organism-based; conditions: in vivo; how it was run: as §1
[5] = Plasma clearance was determined; format: ADME, organism-based; conditions: rat
Rattus norvegicus [6] = species: Rattus norvegicus; assay: Compound tested for its ability to protect rat from hindlimb tonic seizures following a shock by using ALLFITrd quo; format: functional
How it was run: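 Rat supraMES model. Oral doses of 1, 10 and 30 mg/kg. At 4 h post-dose, a single corneal-electrode shock of 180 mA lasting 0.3 s was given. Protection from hindlimb tonic seizures was scored against control, and ED50 was derived by ALLFIT fitting.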

[7] = Oral bioavailability in rat; format: ADME, organism-based; conditions: in vivo; how it was run: as §1

SMILES | Log Ki (Rattus norvegicus [1]) | Increase (Rattus norvegicus [2]) | also measured
COc1ccc(C(=O)Nc2cnc3c(c2)CN(C)CC3(C)C)cc1F | -7.3 |  | 
COc1ccc(C(=O)Nc2cnc3c(c2)CNCC3(C)C)cc1F | -7.2 |  | 
COc1ccc(C(=O)Nc2cnc3c(c2)CN(C)CC3(C)C)cc1C#N | -7.3 | 110% | 
COc1ccc(C(=O)Nc2cnc3c(c2)CN(C)CC3(C)C)cc1C(F)(F)F | -8.8 | 570% | bioavailability [3]: 20%
COc1ccc(C(=O)Nc2cnc3c(c2)CNCC3(C)C)cc1Cl | -8.1 | 260% | 
COc1ccc(C(=O)Nc2cnc3c(c2)CN(C)CC3(C)C)cc1Cl | -8.5 | 380% | 
CC(C)Oc1ccc(C(=O)Nc2cnc3c(c2)CNCC3(C)C)cc1C(F)(F)F | -8.4 | 15% | 
COc1ccc(C(=O)Nc2cnc3c(c2)CNCC3(C)C)cc1C(F)(F)F | -8.7 | 260% | bioavailability [4]: > 50%; clearance [5]: 30 mL/min/kg; ED50 (Rattus norvegicus [6]): 3.9 mg/kg
CCOc1ccc(C(=O)Nc2cnc3c(c2)CNCC3(C)C)cc1C(F)(F)F | -8.6 | 80% | 
COc1ccc(C(=O)Nc2ccc3c(c2)CN(C)CC3)cc1C(F)(F)F | -8.9 |  | bioavailability [7]: 2%
CCOc1ccc(C(=O)Nc2cnc3c(c2)CN(C)CC3(C)C)cc1C(F)(F)F | -8.5 | 310% | 
COc1ccc(C(=O)Nc2cnc3c(c2)CNCC3(C)C)cc1Br | -8.7 | 260% | 
CN1Cc2cc(NC(=O)c3ccccc3)cnc2C(C)(C)C1 | -6.2 | 3% | 
COc1ccc(C(=O)Nc2cnc3c(c2)CN(C)CC3(C)C)cc1Br | -8.6 | 210% | 
CC(=O)c1ccc2c(c1)[C@H](NC(=O)c1ccc(F)cc1)[C@@H](O)C(C)(C)O2 [CARABERSAT] |  | 120% | ED50 (Rattus norvegicus [6]): 6.3 mg/kg

Source: ChEMBL document CHEMBL1136371, “The design of 8,8-dimethyl[1,6]naphthyridines as potential anticonvulsant agents” (Bioorg Med Chem Lett, 2003)
